In brackets after ≈: the same amount, converted by molar mass.
Tests used:
[1] = test system: Mus musculus; assay: Analgesic activity in mouse assessed as inhibition of hind paw lick at 100 mg/kg, ip by hot plate test; type: functional; details: route intraperitoneal
[2] = test system: Mus musculus; assay: Analgesic activity in mouse assessed as inhibition of acetic acid induced-abdominal writhing at 100 mg/kg, ip by Koster test; type: functional; details: Abdomen, route intraperitoneal
[3] = test system: Mus musculus; assay: Antiinflammatory activity against carrageenan-induced hind paw oedema in mouse assessed as inhibition of swelling thickness at 100 mg/kg, po after 90 mins; type: functional; details: 1.5 h
Summary of the method: (§1)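 Fasted mice (n = 5–6) were dosed orally with the sample in 0.5% CMC/water. One hour later, carrageenan (0.5 mg/25 µl in 154 mM saline) was injected subplantar into the right hind paw. The right-minus-left footpad thickness difference was measured with dial gauge callipers every 90 min over 6 h. Inhibition % is calculated versus vehicle control; mean ± SEM, Student's t test.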

[4] = test system: Mus musculus; assay: Antiinflammatory activity against carrageenan-induced hind paw oedema in mouse assessed as inhibition of swelling thickness at 200 mg/kg, po after 90 mins; type: functional; details: 1.5 h; summary of the method: as §1
[5] = test system: Mus musculus; assay: Antiinflammatory activity against carrageenan-induced hind paw oedema in mouse assessed as inhibition of swelling thickness at 100 mg/kg, po after 180 mins; type: functional; details: 3 h; summary of the method: as §1
[6] = test system: Mus musculus; assay: Antiinflammatory activity against carrageenan-induced hind paw oedema in mouse assessed as swelling thickness at 50 mg/kg, po after 180 mins; type: functional; summary of the method: as §1
[7] = test system: Mus musculus; assay: Antiinflammatory activity against carrageenan-induced hind paw oedema in mouse assessed as inhibition of swelling thickness at 200 mg/kg, po after 180 mins; type: functional; details: 3 h; summary of the method: as §1
[8] = test system: Mus musculus; assay: Antiinflammatory activity against carrageenan-induced hind paw oedema in mouse assessed as swelling thickness at 50 mg/kg, po after 270 mins; type: functional; summary of the method: as §1
[9] = test system: Mus musculus; assay: Antiinflammatory activity against carrageenan-induced hind paw oedema in mouse assessed as inhibition of swelling thickness at 200 mg/kg, po after 270 mins; type: functional; details: 4.5 h; summary of the method: as §1
[10] = test system: Mus musculus; assay: Antiinflammatory activity against carrageenan-induced hind paw oedema in mouse assessed as swelling thickness at 50 mg/kg, po after 360 mins; type: functional; summary of the method: as §1
[11] = test system: Mus musculus; assay: Antiinflammatory activity against carrageenan-induced hind paw oedema in mouse assessed as inhibition of swelling thickness at 200 mg/kg, po after 360 mins; type: functional; details: 6 h; summary of the method: as §1
[12] = test system: Mus musculus; assay: Toxicity in mouse assessed as ulceration effect at 200 mg/kg; type: functional, organism-based; parameters: dose 200 mg/kg
Summary of the method: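 Mice given 200 mg/kg orally in the carrageenan oedema study were killed under deep ether anaesthesia 6 h after treatment. Stomachs were opened along the greater curvature and examined under a dissecting microscope for lesions or bleeding. Result is expressed as the ratio of ulcerated animals per group.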

[13] = test system: Staphylococcus aureus; assay: Antibacterial activity against Staphylococcus aureus ATCC 29213 after 24 hrs by broth microdilution test; type: functional; details: ATCC 29213, 24 h
Summary of the method: (§2)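 NCCLS broth microdilution in Mueller-Hinton broth with an inoculum of 5 × 10^5 cfu/mL. Compounds were dissolved in DMSO, diluted in sterile water, and tested as twofold dilutions from 512 to 0.5 µg/mL. Plates were incubated at 35 °C for 24 h. MIC is the lowest concentration preventing visible growth.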

[14] = test system: Enterococcus faecalis; assay: Antibacterial activity against Enterococcus faecalis ATCC 29212 after 24 hrs by broth microdilution test; type: functional; details: ATCC 29212, 24 h; summary of the method: as §2
[15] = test system: Escherichia coli; assay: Antibacterial activity against Escherichia coli ATCC 25922 after 24 hrs by broth microdilution test; type: functional; details: ATCC 25922, 24 h; summary of the method: as §2
[16] = test system: Pseudomonas aeruginosa; assay: Antibacterial activity against Pseudomonas aeruginosa ATCC 27853 after 24 hrs by broth microdilution test; type: functional; details: ATCC 27853, 24 h; summary of the method: as §2
[17] = test system: Candida albicans; assay: Antifungal activity against Candida albicans ATCC 90028 after 48 hrs by broth microdilution test; type: functional; details: ATCC 90028, 48 h
Summary of the method: (§3)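 Yeasts tested by NCCLS M27-A broth microdilution in RPMI 1640 (with L-glutamine, without sodium bicarbonate) with an inoculum of 0.5–2.5 × 10^3 cfu/mL. Compounds were prepared from DMSO solution diluted in water as twofold dilutions from 512 to 0.5 µg/mL. Plates were incubated at 35 °C for 48 h. MIC is the lowest concentration giving no visible growth.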

[18] = test system: Pichia kudriavzevii; assay: Antifungal activity against Candida krusei ATCC 6258 after 48 hrs by broth microdilution test; type: functional; details: ATCC 6258, 48 h; summary of the method: as §3
[19] = test system: Candida parapsilosis; assay: Antifungal activity against Candida parapsilosis ATCC 22019 after 48 hrs by broth microdilution test; type: functional; details: Lodderomyces parapsilosis, ATCC 22019, 48 h; summary of the method: as §3
[20] = test system: Mus musculus; assay: Antiinflammatory activity against carrageenan-induced hind paw oedema in mouse assessed as swelling thickness at 100 mg/kg, po after 270 mins; type: functional; summary of the method: as §1
[21] = test system: Mus musculus; assay: Antiinflammatory activity against carrageenan-induced hind paw oedema in mouse assessed as swelling thickness at 100 mg/kg, po after 360 mins; type: functional; summary of the method: as §1
[22] = test system: Mus musculus; assay: Antiinflammatory activity against carrageenan-induced hind paw oedema in mouse assessed as swelling thickness at 50 mg/kg, po after 90 mins; type: functional; summary of the method: as §1
[23] = test system: Mus musculus; assay: Antiinflammatory activity against carrageenan-induced hind paw oedema in mouse assessed as swelling thickness at 100 mg/kg, po after 180 mins; type: functional; summary of the method: as §1
[24] = test system: Mus musculus; assay: Antiinflammatory activity against carrageenan-induced hind paw oedema in mouse assessed as inhibition of swelling thickness at 100 mg/kg, po after 270 mins; type: functional; details: 4.5 h; summary of the method: as §1
[25] = test system: Mus musculus; assay: Antiinflammatory activity against carrageenan-induced hind paw oedema in mouse assessed as inhibition of swelling thickness at 100 mg/kg, po after 360 mins; type: functional; details: 6 h; summary of the method: as §1
[26] = test system: Mus musculus; assay: Antiinflammatory activity against carrageenan-induced hind paw oedema in mouse assessed as swelling thickness at 200 mg/kg, po after 360 mins; type: functional; summary of the method: as §1
[27] = test system: Mus musculus; assay: Antiinflammatory activity against carrageenan-induced hind paw oedema in mouse assessed as inhibition of swelling thickness at 50 mg/kg, po after 90 mins; type: functional; details: 1.5 h; summary of the method: as §1

| Compound | inhibition in vivo at 100 mg/kg [1] [%] | inhibition in vivo at 100 mg/kg [2] [%] | inhibition in vivo at 100 mg/kg [3] [%] | inhibition in vivo at 200 mg/kg [4] [%] | inhibition in vivo at 100 mg/kg [5] [%] | Activity [6] [%] | inhibition in vivo at 200 mg/kg [7] [%] | Activity [8] [%] | inhibition in vivo at 200 mg/kg [9] [%] | Activity [10] [%] | Activity [12] | MIC [13] [µg/mL] | MIC [14] [µg/mL] | MIC [15] [µg/mL] | MIC [16] [µg/mL] | MIC [17] [µg/mL] | MIC [18] [µg/mL] | MIC [19] [µg/mL] | Activity [20] [%] | Activity [21] [%] | further results |
| --- | --- | --- | --- | --- | --- | --- | --- | --- | --- | --- | --- | --- | --- | --- | --- | --- | --- | --- | --- | --- | --- |
| Cc1ccc2oc(=O)n(CC(=O)NNC(=S)Nc3ccccc3)c2c1 | 23.9 | 55.6 | 79.8 | 40.3 | 31.3 | 140.9 | 53.4 | 162.6 | 30.5 | 153.3 | Not toxic | 256 (≈ 718 µM) | 512 (≈ 1440 µM) | 256 (≈ 718 µM) | 256 (≈ 718 µM) | 256 (≈ 718 µM) | 256 (≈ 718 µM) | 128 (≈ 359 µM) | 92 | 79.2 | inhibition in vivo at 200 mg/kg [11]: 34.1% |
| CNc1nnc(Cn2c(=O)oc3ccc(C)cc32)s1 | 54.3 | 73.8 | 62.7 | 63.5 | 21.4 | 101.3 | 46.9 | 106.8 | 33.3 | 96 |  | 512 (≈ 1850 µM) | 512 (≈ 1850 µM) | 512 (≈ 1850 µM) | 512 (≈ 1850 µM) | 256 (≈ 926 µM) | 256 (≈ 926 µM) | 256 (≈ 926 µM) | 110.4 | 106.7 | Activity [22]: 66%; inhibition in vivo at 200 mg/kg [11]: 14.5% |
| CCn1c(Cn2c(=O)oc3ccc(C)cc32)n[nH]c1=S | 36.2 | 43.5 | 57.1 | 56.5 |  | 91.1 | 31.8 | 147.3 | 25.9 | 146.7 | Not toxic | 512 (≈ 1760 µM) | 512 (≈ 1760 µM) | 512 (≈ 1760 µM) | 256 (≈ 882 µM) | 512 (≈ 1760 µM) | 256 (≈ 882 µM) | 256 (≈ 882 µM) | 117.6 | 87.1 | Activity [23]: 95.9%; Activity [22]: 82.9%; inhibition in vivo at 200 mg/kg [11]: 19.7% |
| Cc1ccc2oc(=O)n(Cc3n[nH]c(=S)n3C)c2c1 | 2.2 | 49.6 | 79.8 | 42 | 11.8 | 85.1 | 38.6 | 120.7 | 15.8 | 97.8 | Not toxic | > 512 | > 512 | 512 (≈ 1850 µM) | 512 (≈ 1850 µM) | 512 (≈ 1850 µM) | 512 (≈ 1850 µM) | 256 (≈ 926 µM) |  |  | Activity [22]: 67.5%; inhibition in vivo at 100 mg/kg [24]: 14.8%; inhibition in vivo at 100 mg/kg [25]: 27.4%; Activity [26]: 79.1% |
| Cc1ccc2oc(=O)n(CC(=O)N/N=C/c3ccccc3)c2c1 | 23.9 | 62.5 | 79.8 | 63.5 | 30 | 100.1 | 37.8 | 108.8 | 27.2 | 115 |  | 256 (≈ 828 µM) | 512 (≈ 1660 µM) | 256 (≈ 828 µM) | 256 (≈ 828 µM) | 128 (≈ 414 µM) | 128 (≈ 414 µM) | 128 (≈ 414 µM) | 95.4 | 84.5 | Activity [22]: 98.3% |
| Cc1ccc2oc(=O)n(CC(=O)N/N=C/c3ccc(Br)cc3)c2c1 | 20.3 | 72.6 | 44.4 |  | 43.7 | 94.6 | 46.9 | 95.9 | 11.1 | 83 | Toxic | > 512 | > 512 | > 512 | > 512 | 64 (≈ 165 µM) | 256 (≈ 659 µM) | 128 (≈ 330 µM) | 92 |  | inhibition in vivo at 100 mg/kg [25]: 19.1%; inhibition in vivo at 50 mg/kg [27]: 1.9%; Activity [26]: 84.4% |
